hDAT+cocaine = changed hDAT dopamine uptake under cocaine IC80, either direction, primary screen, cocaine antagonist project, cell-based, LLC-PK1 hDAT, [14C]-dopamine uptake, MLSMR | Sodium-dependent dopamine transporter (Homo sapiens), Q01959 | LLC-PK1 hDAT cells, [14C]-dopamine uptake with cocaine IC80; actives deviate in either direction | B-score at 10 µM | actives 1.3% (n = 110,000);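 active = Z score or B-score, a plate-position-corrected score, falls beyond the plate's 99.7% confidence bounds, in either direction; inactive = both scores lie inside the 99.7% bounds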
Phagocytosis inh = inhibitors of macrophage phagocytosis, primary screen, imaging, J774A.1 cells, IgG beads | actives 0.07% (n = 110,000) | inhibition, % at 5 µM | J774A.1 macrophage IgG-bead phagocytosis;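 active = inhibition above the mean of the plate negative controls plus 5 SD, cut at about 13% in these data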;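 note: phagocytic index as fraction of beads internalized from green versus red external bead signal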
Rev-RRE block = HIV-1 Rev-RRE binding inhibitors, primary screen, biochemical, FRET, protein-RNA interaction. Rev peptide-RRE RNA binding. inhibition, % at 8 µM. actives 0.79% (n = 97,000);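 active = inhibition above the screen-wide mean plus 3 SD, cut at about 35% in these data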
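Material: labelled RRE RNA duplex and labelled Rev peptide / Buffer or medium: HEPES pH 7.5 salt buffer with EDTA / Compound dosing: single point, 8 µM final nominal compound concentration / Benchmarks: DMSO low control, neomycin B high control / Timing: 5 min preincubation and 15 min binding, 25 °C / Technique: FRET fluorescence readout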
Measles CPE = compounds protecting cells from measles virus cytopathic effect, primary screen, measles RdRp inhibitor project, single point, MLSMR library, absorbance. Measles virus-infected cells, CPE protection. protection (pct of control), % at 4 µM. actives 1.5% (n = 140,000). AID 841, 2007; in the data active = protection mostly above about 24%, no sharp cut-off; inactive = mostly below about 26%
Cav3 T inh = Cav3.2 calcium influx blockers – cell-based, Fluo-4 calcium fluorescence, FDSS, MLSMR library, primary screen | Voltage-dependent T-type calcium channel subunit alpha-1H (Homo sapiens), O95180 | B-score at 10 µM | Cav3.2-expressing cells; stronger effect = lower value | actives 4% (n = 100,000);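 active = single-dose well whose peak fluorescence ratio is a statistical outlier from its plate by either plate-standardised score or position-corrected B-score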
PTK2B oligo ant = antagonists of Pyk2 self-association, primary screen, Q293 cells, FERM NanoBiT luminescence, HTS; Protein-tyrosine kinase 2-beta (Homo sapiens), Q14289; stronger effect = lower value; z-score (the deposit names both 25 µM and 10 µM); actives 0.83% (n = 99,000); AID 1347419, 2020;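 active = Z-score of -3 or lower, scaled per plate to the spread of control and sample wells; inactive = z-score above -3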;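 note: negative z-score means lost luminescence so less FERM oligomerization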
Target sequence (Q14289 whole entry, looked up): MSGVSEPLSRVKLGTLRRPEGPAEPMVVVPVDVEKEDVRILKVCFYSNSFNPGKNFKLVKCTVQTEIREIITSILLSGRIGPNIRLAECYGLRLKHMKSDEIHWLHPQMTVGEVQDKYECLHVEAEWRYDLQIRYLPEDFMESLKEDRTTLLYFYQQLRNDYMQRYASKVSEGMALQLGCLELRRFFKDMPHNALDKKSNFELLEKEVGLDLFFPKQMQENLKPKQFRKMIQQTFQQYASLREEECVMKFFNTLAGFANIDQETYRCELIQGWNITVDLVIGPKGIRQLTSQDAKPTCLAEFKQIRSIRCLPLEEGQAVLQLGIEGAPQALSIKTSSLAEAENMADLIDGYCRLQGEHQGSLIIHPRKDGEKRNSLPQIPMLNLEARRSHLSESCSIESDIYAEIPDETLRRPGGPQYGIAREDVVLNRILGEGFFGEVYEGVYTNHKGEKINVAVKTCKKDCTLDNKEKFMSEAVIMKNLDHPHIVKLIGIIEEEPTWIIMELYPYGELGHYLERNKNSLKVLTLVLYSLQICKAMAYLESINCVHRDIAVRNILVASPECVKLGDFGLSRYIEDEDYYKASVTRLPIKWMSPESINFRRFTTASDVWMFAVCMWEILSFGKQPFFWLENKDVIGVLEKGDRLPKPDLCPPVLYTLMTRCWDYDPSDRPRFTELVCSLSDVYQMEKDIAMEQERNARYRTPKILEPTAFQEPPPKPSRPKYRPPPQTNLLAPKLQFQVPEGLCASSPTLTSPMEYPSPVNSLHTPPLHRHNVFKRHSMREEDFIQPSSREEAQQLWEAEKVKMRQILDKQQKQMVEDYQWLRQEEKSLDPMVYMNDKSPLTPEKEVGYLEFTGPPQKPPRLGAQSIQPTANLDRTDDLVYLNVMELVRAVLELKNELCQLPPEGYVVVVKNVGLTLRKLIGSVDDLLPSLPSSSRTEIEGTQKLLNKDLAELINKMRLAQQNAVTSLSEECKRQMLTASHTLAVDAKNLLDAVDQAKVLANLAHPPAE
Large screens that a line does not name were inactive; [ ] = dose if it differs, or a comment. Only some compounds are listed: those with a hit (about 5.9% of all), similar ones and a draw of the others.

Cc1ccc(CN2[C@@H](CC(C)C)COCCS2(=O)=O)cc1	none (no result: Phagocytosis inh, Rev-RRE block, Measles CPE, PTK2B oligo ant)
CCn1c(CSCc2ccc(F)cc2)nnc1SCC(=O)N1CCN(c2ccccc2)CC1	none
CCOC(=O)C1=C(O)/C(=C/c2ccc(-c3ccccc3C(=O)O)o2)SC1=Nc1ccc(OC)cc1	Rev-RRE block 89[fluorescence artefact?]
C#C[C@]1(O)CC[C@H]2[C@@H]3CCC4=Cc5oncc5C[C@]4(C)[C@H]3CC[C@@]21C	Cav3 T inh -4.5 (no result: Phagocytosis inh, Rev-RRE block, Measles CPE, PTK2B oligo ant)
CC(C)(C)C1CC=C2C(C#N)=C(N)C(C#N)(C#N)C(c3cccs3)C2C1 (configuration not stated)	Rev-RRE block 48.6 (no result: Measles CPE, Cav3 T inh, PTK2B oligo ant)
O=C(NCc1ccc(C(F)(F)F)cc1)C12CN(Cc3ccccc3)CC1C(c1cccc([N+](=O)[O-])c1)=NO2 (configuration not stated)	Cav3 T inh -3.2 (no result: PTK2B oligo ant)
O=C(CSc1nnnn1C1CCCCC1)N1CCCC1	none
COc1ccc(CNc2oc(Cc3cccc4ccccc34)nc2C#N)cc1	Cav3 T inh -7
CC1CCCC(NC(=O)CSc2nnnn2C)C1C (configuration not stated)	Cav3 T inh -4.7
CCOC(=O)CSc1ncc(OC)c(Sc2ccc(OC)cc2)n1	Cav3 T inh -6.6 (no result: Phagocytosis inh)
Cc1occc(=O)c1OC(=O)Nc1ccc(Cl)c(Cl)c1	none (no result: hDAT+cocaine, Rev-RRE block, Cav3 T inh, PTK2B oligo ant)
CCOC(=O)c1cc2sccc2n1CC(=O)N1CCCc2ccccc21	Cav3 T inh -3.8
Cc1ccc(S(=O)(=O)N(C)C)cc1NC(=O)COC(=O)/C(=C/c1ccc(F)cc1)c1cccs1	none (no result: hDAT+cocaine, Rev-RRE block, Cav3 T inh, PTK2B oligo ant)
CCN(CC)c1ccc2cc(C=O)c(=O)oc2c1	Rev-RRE block 140[fluorescence artefact?], Cav3 T inh -9
COc1ccc2c(c1)nc(SCC(=O)c1cccs1)n2C	none (no result: Phagocytosis inh)
COc1ccc(Oc2c(C)oc3c(CN4CCOCC4)c(O)ccc3c2=O)cc1	Measles CPE 34 (no result: Phagocytosis inh)
FC(F)(F)c1ccc(N=Cc2sc(N3CCOCC3)nc2-c2ccccc2)cc1	none (no result: hDAT+cocaine, Rev-RRE block, Cav3 T inh, PTK2B oligo ant)
Nc1c(C(O)(C(F)(F)F)C(F)(F)F)ccc2ccccc12	none (no result: Phagocytosis inh)
COc1cccc(-c2cc(C(=O)Nc3c(C)nn(Cc4ccccc4C)c3C)no2)c1	Cav3 T inh -3.9
CNC(=O)[C@@]1(C)C=C[C@@H](Cc2ccccc2)N1C(=O)OC	none (no result: Phagocytosis inh, Rev-RRE block, PTK2B oligo ant)
COc1ccc(/C=N/OCC(=O)N(Cc2ccc(OC)cc2)c2ccccc2C(=O)O)cc1	none (no result: hDAT+cocaine, Rev-RRE block, Cav3 T inh, PTK2B oligo ant)
CCCCC(CC)CNC(=O)CN(C)S(=O)(=O)c1cccc2nsnc12 (configuration not stated)	Measles CPE 38
CCOC(=O)c1sc(NC(=O)CSc2nc3c(cc2C#N)CCCCCC3)c(C#N)c1C	PTK2B oligo ant -3.4
CCOC(=O)c1c(NC(=O)CSc2nnc(Cc3ccccc3)o2)sc(C)c1C	Cav3 T inh -4.5 (no result: Phagocytosis inh)
CCOC(=O)C(C(=O)Nc1nc2ccccc2s1)C1CCCCC1 (configuration not stated)	Cav3 T inh -7.8 (no result: Phagocytosis inh)
COc1ccccc1OCCCn1cc(C#N)c2ccccc21	Cav3 T inh -4.5
Cc1ccccc1Nc1nc2ccccc2s1	Measles CPE 43 (no result: hDAT+cocaine, Rev-RRE block, Cav3 T inh)
CCNc1nc2[nH]c(=O)c3c(c2s1)OC(N)=C(C#N)C3c1ccc(C)cc1 (configuration not stated)	Rev-RRE block 85.9[fluorescence artefact?] (no result: Phagocytosis inh)
CCCn1c(CCC(=O)Nc2ccccc2Cc2ccccc2)nc2cc(S(=O)(=O)N3CCOCC3)ccc21	Cav3 T inh -9.6 (no result: Phagocytosis inh)
Cc1cccc(NC(NC(=O)c2ccccc2[N+](=O)[O-])C(Cl)(Cl)Cl)c1 (configuration not stated)	none (no result: hDAT+cocaine, Rev-RRE block, Cav3 T inh, PTK2B oligo ant)
CC(C)(C)n1nnnc1CN(Cc1ccc(F)cc1)Cc1ccco1	Cav3 T inh -4.7
Cc1ccc(C(=O)COC(=O)C2C3C=CC(C3)C2C(=O)OCC(=O)c2ccc(C)c(C)c2)cc1C (configuration not stated)	Cav3 T inh -5.1
C=CCOc1c(OC)cc(/C=N/Nc2cccc(C(=O)O)c2)c(Br)c1Br	none (no result: hDAT+cocaine, Rev-RRE block, Cav3 T inh, PTK2B oligo ant)
Cc1ccc(Nc2nc3ccccc3s2)cc1	none (no result: hDAT+cocaine, Rev-RRE block, Cav3 T inh, PTK2B oligo ant)
COCCNc1nc2c(c(=O)n(Cc3ccc(OC)cc3)c(=O)n2C)n1C	none
O=C(CCCSc1nnnn1-c1cccc2ccccc12)c1ccc(F)cc1	Cav3 T inh -4.6
O=C(c1ccco1)N(CCC(c1ccccc1)c1ccco1)Cc1ccco1 (configuration not stated)	Cav3 T inh -12
O=C(COC(=O)C12CC3CC(CC(C3)C1)C2)Nc1ncc(Cl)cc1Cl	none (no result: Phagocytosis inh)
COc1ccc(-c2ccc(C#N)c(SCC(=O)OCc3ccccc3)n2)cc1OC	none
CN(C)NC(=O)c1ccsc1NC(=O)c1ccc(S(=O)(=O)N(C)C)cc1	none (no result: Phagocytosis inh, Rev-RRE block, Measles CPE, PTK2B oligo ant)
Cc1ccc(CN2C3=NCCCN3c3ccccc32)cc1	none
CCC1=NN2C(=N)/C(=C\c3ccc(SCc4ccco4)o3)C(=O)N=C2S1	Rev-RRE block 36
O=C(CSc1nnnn1C1CCCCC1)NCc1ccccc1	none
C/C(=N/OCC(=O)NCCCCCCNC(=O)CO/N=C(/C)c1cccs1)c1cccs1	none (no result: hDAT+cocaine, Phagocytosis inh, Rev-RRE block, Cav3 T inh, PTK2B oligo ant)
CCO[C@H]1OC(C(=O)NCc2nc3ccccc3[nH]2)=C[C@@H](c2ccc(Br)cc2)[C@@H]1CCCO	none (no result: Phagocytosis inh, Rev-RRE block, Measles CPE, PTK2B oligo ant)
Cc1cc(NC(=O)CSc2nc3sc4c(c3c(=O)n2C)CCCC4)no1	Measles CPE 33.1 (no result: hDAT+cocaine, Cav3 T inh)
O=C(c1ccc2c(c1)N(Cc1ccccc1)C(=O)c1ccccc1S2)N1CCCC1	hDAT+cocaine 3.3 (no result: Phagocytosis inh)
CC(C)C(=O)N1CCN(c2c(Cl)cccc2[N+](=O)[O-])CC1	none
O=C(CCCn1c(=S)[nH]c2ccccc2c1=O)N1CCN(c2cccc(Cl)c2)CC1	Measles CPE 59.0, PTK2B oligo ant -3.02
CN(CCNC(=O)c1ccc(N2CCCC2=O)cc1)CCc1ccccc1	none (no result: Phagocytosis inh)
CCCS(=O)(=O)c1c(S(=O)(=O)CCC)c2c(C)cccn2c1C(=O)OC	hDAT+cocaine 1.39 (no result: Phagocytosis inh)
O=S(=O)(NCC1CCCO1)c1ccc(Br)s1 (configuration not stated)	none
Cc1ccc(OCC(=O)NNC(=O)C(=O)N2CCCC2)c(C)c1	none (no result: hDAT+cocaine, Rev-RRE block, Cav3 T inh, PTK2B oligo ant)
Cn1c(=O)c2c(nc(NCc3cccnc3)n2Cc2ccc(Cl)cc2)n(C)c1=O	Cav3 T inh -7.19
Cc1ccc(CSc2nc3ccncc3n2CC(=O)Nc2cc(C)cc(C)c2)cc1	none (no result: Phagocytosis inh, Rev-RRE block, PTK2B oligo ant)
N#Cc1nc(Cc2ccccc2)oc1NCc1ccccc1	Cav3 T inh -5.4 (no result: Phagocytosis inh)
CC(C)=CCSc1nnc([C@@H](NC(=O)OC(C)(C)C)C(C)C)o1	Cav3 T inh -2.93
CC1(C)Cc2c(c(-c3ccccc3Cl)[nH]c(=O)c2C#N)CO1	Measles CPE 28
